Bioassay records deposited in PubChem BioAssay by Johns Hopkins Ion Channel Center.
TRPC4 PAM = allosterically enhances the mouse TRPC4 cation channel. Q9QUQ5. HEK293 TRPC4beta/mu-opioid, DAMGO EC20, Fluo-4 Ca2+ flux; stronger effect = higher value. B-score at 10 µM. 310,000 tested, 0.42% active;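 active = B-score of calcium response area above 5 SD of library B-scores, with initial fluorescence ratio within 5 SD of library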;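 note: B-score of integrated fluorescence ratio over time as area under calcium response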
Target sequence (Q9QUQ5 whole entry, looked up): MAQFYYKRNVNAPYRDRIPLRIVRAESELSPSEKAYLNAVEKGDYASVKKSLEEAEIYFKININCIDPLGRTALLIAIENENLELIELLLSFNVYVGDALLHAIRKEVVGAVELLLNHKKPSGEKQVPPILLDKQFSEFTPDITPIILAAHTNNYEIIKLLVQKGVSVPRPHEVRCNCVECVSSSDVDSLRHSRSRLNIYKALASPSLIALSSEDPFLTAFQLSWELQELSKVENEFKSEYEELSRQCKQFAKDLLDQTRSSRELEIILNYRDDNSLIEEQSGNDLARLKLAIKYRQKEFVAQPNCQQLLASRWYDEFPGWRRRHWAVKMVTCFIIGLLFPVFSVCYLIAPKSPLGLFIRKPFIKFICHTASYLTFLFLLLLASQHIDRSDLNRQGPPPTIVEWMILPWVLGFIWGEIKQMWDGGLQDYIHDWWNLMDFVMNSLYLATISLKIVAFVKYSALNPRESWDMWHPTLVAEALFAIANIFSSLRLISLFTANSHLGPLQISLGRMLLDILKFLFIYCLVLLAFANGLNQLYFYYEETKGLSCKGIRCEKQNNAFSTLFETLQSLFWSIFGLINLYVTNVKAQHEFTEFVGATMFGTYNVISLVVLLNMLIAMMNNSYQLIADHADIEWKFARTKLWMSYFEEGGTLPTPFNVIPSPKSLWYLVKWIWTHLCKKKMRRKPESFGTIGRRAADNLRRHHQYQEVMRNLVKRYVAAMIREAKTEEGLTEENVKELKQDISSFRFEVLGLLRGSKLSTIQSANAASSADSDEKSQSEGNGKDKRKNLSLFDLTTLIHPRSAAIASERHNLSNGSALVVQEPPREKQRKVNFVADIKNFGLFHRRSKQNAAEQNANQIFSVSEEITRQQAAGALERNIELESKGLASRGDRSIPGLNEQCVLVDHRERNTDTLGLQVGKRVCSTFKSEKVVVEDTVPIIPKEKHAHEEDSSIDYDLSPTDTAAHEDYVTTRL
TRPC4 inh = inhibitors of mouse TRPC4 channel; Q9QUQ5; B-score at 10 µM; HEK293 TRPC4beta/mu-opioid, DAMGO-evoked Fluo4 calcium flux; stronger effect = lower value; 300,000 tested, 0.39% active;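 active = B-score over 3 SD under the library average, no early fluorescence shift, positive overall ratio signal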
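Signal: kinetic Fluo4 fluorescence imaging of calcium influx. Material: stable TRPC4beta/mu-opioid receptor HEK293 cells. Probe or stimulus: DAMGO in two steps, submaximal then maximal.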
TRPC6 activator = mouse TRPC6 channel activation; Q61143; HEK293-TRPC6 membrane potential dye fluorescence; stronger effect = higher value; B-score at 10 µM; 310,000 tested, 0.13% active; AID 2550;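 active = B-score of the integrated fluorescence ratio above library mean plus 3 SD, and starting fluorescence ratio within library mean plus 5 SD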;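 note: higher score means more depolarization so channel activation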
TRPC6 inhibitor = blocks the mouse TRPC6 cation channel. Q61143. B-score at 10 µM. 310,000 tested, 1.1% active. HEK293-TRPC6, membrane potential dye, ACh-evoked depolarization; stronger effect = lower value;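 active = B-score under library mean minus 3 SD, initial fluorescence not abnormally high, positive integrated signal ratio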;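 note: B-score derived from integrated fluorescence ratio over the kinetic read; more negative B-score means stronger inhibition of depolarization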
TRPC4 act = TRPC4 (mouse) channel activation. HEK293 TRPC4beta/mu-opioid, Fluo4 calcium fluorescence; stronger effect = higher value. Q9QUQ5. 310,000 tested, 0.49% active. B-score at 10 µM;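 active = B-score above 5 SD of library B-scores, and initial fluorescence ratio not above library mean plus 5 SD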;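 note: positive B-score marks a calcium rise read as TRPC4 activation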
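Material: HEK293 stable line with TRPC4beta plus mu-opioid receptor; technique: Fluo4 calcium-sensitive dye fluorescence, kinetic, 1 Hz baseline; timing: Fluo4 dye loading 45 min at room temperature, 110 s recording; controls: assay buffer as low control, maximal DAMGO as high control; read-out: integrated baseline-normalised fluorescence ratio, converted to per-well B score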
TRPC4 sel inh 2 = mouse TRPC4 off-target activity of TRPC6 inhibitors, second screen; shares compounds with TRPC6 inhibitor; HEK293 TRPC4/MOR, membrane potential dye fluorescence; channel activated by saturating DAMGO dose; inhibition, % at 10 µM; 920 tested, 42% active;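 active = compounds whose fluorescence signal differed from control wells by over 3 SD, either direction, in both duplicate plates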
TRPC4 spec = mouse TRPC4 off-target activity of TRPC6 inhibitors | activity change, negative = inhibition, % at 10 µM | 920 tested, 61% active | HEK293 TRPC4/mu-opioid, membrane potential fluorescence | shares compounds with TRPC6 inhibitor;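 active = rise or fall in signal beyond 3 SD of buffer-only wells in both replicate plates, either sign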;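 note: integrated kinetic ratio of fluorescence range over baseline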
HEK293 MPD ctr 2-1 = second counter-screen for TRPC6 inhibitors: parental HEK293 cells | shares compounds with TRPC6 inhibitor | parental HEK293 membrane potential dye fluorescence; maximal acetylcholine challenge after compound addition | signal change vs control, % at 10 µM | 920 tested, 31% active | AID 2779;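 active = membrane potential signal moving either way by over 3 SD of the maximum-effect control, in both duplicate plates, meaning non-specific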
HEK293 MPD ctr-1 = checks TRPC6 inhibitor effects in parental HEK293 cells. shares compounds with TRPC6 inhibitor. parental HEK293 membrane potential dye fluorescence. membrane potential signal change, % at 10 µM. 920 tested, 60% active;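 active = membrane potential signal shifting up or down by more than 3 SD of buffer-only wells, on both duplicate plates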
HEK293 MPD ctr-2 = parental HEK293 nonspecific activity of TRPC6 modulators; AID 488924; membrane potential signal change, % at 10 µM; membrane potential dye fluorescence; 2,400 tested, 51% active; shares compounds with TRPC6 inhibitor;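 active = membrane potential signal moves up or down beyond 5 SD from buffer-only wells, on both duplicate plates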
HEK293 MPD ctr 2-2 = second check of TRPC6 modulator effects in parental HEK293 cells | shares compounds with TRPC6 inhibitor | 2,400 tested, 14% active | inhibition, % at 10 µM | membrane potential dye fluorescence; after compound, maximal acetylcholine stimulation | AID 488926;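 active = membrane potential signal drops by more than 5 SD from the mean control signal, in both duplicate plates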;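 note: plate controls were acetylcholine ECmax control wells for no effect and buffer only wells for full effect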
TRPC4/MOR mod = tests whether TRPC6 modulators also affect mouse TRPC4. 2,400 tested, 69% active. HEK293 TRPC4/mu-opioid, membrane potential fluorescence. percent change from control (negative = decrease, positive = increase), % at 10 µM. shares compounds with TRPC6 inhibitor;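 active = membrane potential signal moved up or down beyond 5 SD of buffer control wells, in both duplicate plates, actives on both sides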;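 note: plate controls were assay buffer wells for no effect and DAMGO maximal-effect wells for full effect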
TRPC4 ctr inh 2 = mouse TRPC4 off-target activity of TRPC6 modulators, second screen. shares compounds with TRPC6 inhibitor. HEK293 TRPC4/mu-opioid, membrane potential dye fluorescence; stimulated with maximal-effect DAMGO. inhibition, % at 10 µM. 2,400 tested, 55% active;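 active = drop in membrane potential signal beyond 5 SD of the control wells in both duplicate plates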;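 note: TRPC4 counter screen for TRPC6 hits run under conditions tuned for TRPC6 not TRPC4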
TRPC6 block conf = mouse TRPC6 inhibitor confirmation; shares compounds with TRPC6 inhibitor; HEK293-TRPC6, membrane potential dye, ACh-evoked depolarization; inhibition, % at 10 µM; 3,300 tested, 43% active; AID 488960;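 active = fluorescence ratio falls more than 5 SD below the full-stimulation control mean, in both duplicate runs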;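 note: integrated fluorescence ratio of peak minus minimum over baseline after agonist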
TRPC6 act confirm = mouse TRPC6 activator confirmation; 2,800 tested, 11% active; HEK293-TRPC6 membrane potential dye fluorescence, FDSS; shares compounds with TRPC6 inhibitor; AID 488961; activation, % at 10 µM;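 active = ratio signal rise beyond 5 SD above unstimulated control wells' mean, seen in both duplicate runs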;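 note: plate controls were buffer EC0 wells for no effect and acetylcholine ECmax response for full effect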
The depositor's hits bear a star; i = inactive; x = no result shown; + = active, no number; ! = not confirmed by another sample. Hits are enriched below; roughly 2.3% of the tested compounds scored in any of these assays.

SMILES	TRPC4 PAM	TRPC4 inh	TRPC6 activator	TRPC6 inhibitor	TRPC4 act	HEK293 MPD ctr-2	HEK293 MPD ctr 2-2	TRPC4/MOR mod	TRPC4 ctr inh 2	TRPC6 block conf	TRPC6 act confirm	others
Cn1cc(/C=C(\NC(=O)c2ccccc2)C(=O)N2CCOCC2)c2ccccc21	i	i	i	i	i	x	x	x	x	x	x
Cc1cccc(OCC(O)Cn2c(N3CCCCC3)nc3c2c(=O)n(C)c(=O)n3C)c1 (stereo unspecified)	i	i	i	-6.1*	i	i	i	8.0%*	i	80%*	x
O=S(=O)(Nc1nc2ccccc2nc1Nc1ccc(N2CCOCC2)cc1)c1cc(Cl)ccc1Cl	i	i	i	-6.7*	i	x	x	x	x	i	i	TRPC4 sel inh 2=78%*;TRPC4 spec=-10%*;HEK293 MPD ctr 2-1=i;HEK293 MPD ctr-1=-241%*
COc1ccc(CN2CCNC(=O)C2CC(=O)NC2CCC2)c(OC)c1 (stereo unspecified)	i	i	i	i	i	x	x	x	x	x	x
CCCNC(=O)c1c[nH]c2ccc(S(=O)(=O)N(C)c3ccc(OCC)cc3)cc2c1=O	i	i	i	i	i	x	x	x	x	x	x
COc1cc(/C=C/C(=O)CC(=O)/C=C/c2ccc(O)c(OC)c2)ccc1O	i	i	75*	i	84*	+	i	380%*	i	i	524%*
COc1ccc(OC)c(/C=N/NC(=O)Cn2ccnc2C)c1	i	i	14*	-10*	i	i	i	i	i	80%*	186%*
Cc1c(C(=O)N2CCCCC2)nn(-c2ccc(Cl)cc2)c(=O)c1C#N	i	i	i	i	i	x	x	x	x	x	x
CCN(CC)CCC(c1ccc2c(c1)OCO2)c1c(O)cc(OC)cc1OC (stereo unspecified)	i	i	i	i	i	x	x	x	x	x	x
N#CCSc1nnc2sc3ccccc3n12	i	i	i	i	i	x	x	x	x	x	x
Cc1ccc(S(=O)(=O)CCSc2n[nH]c(=O)n2-c2ccc3c(c2)OCCO3)cc1	i	i	i	i	i	x	x	x	x	x	x
CCCN1CCCc2cc(CN(CCCN3CCOCC3)C(=O)Nc3ccc(OCC)cc3)ccc21	i	i	i	-5.3*	i	i	i	i	38%*	i	i
CCOc1ccc(/C=C2\SC(=S)N(CCC(=O)Nc3ccccc3C(=O)O)C2=O)cc1	i	i	i	i	i	x	x	x	x	x	x
CCn1cc(C(=O)OCC(=O)N(C)C2CCS(=O)(=O)C2)c(=O)c2ccc(C)nc21 (stereo unspecified)	i	i	i	-5.4*	i	-269%*	i	-54%*	i	60%*	i
CCOC(=O)c1c(NC(=O)C2C3C=CC(CC3)C2C(=O)O)sc(C)c1CC (stereo unspecified)	i	i	12*	i	i	110%*	i	21%*	i	i	60%*
COc1cc(/C=N/NC(=O)c2cc(-c3ccccc3)sc2N)cc(OC)c1OC	i	i	i	-5*	i	i	i	i	53%*	44%*	i
O=C(CC1C(=O)NCCN1C(=O)Nc1ccc(C(F)(F)F)cc1)Nc1ccc(F)cc1 (stereo unspecified)	i	i	i	-5*	i	-106%*	i	-18%*	45%*	i	i
COc1cc(/C=C2/SC(=S)N(CC3CCCO3)C2=O)ccc1O (stereo unspecified)	i	i	16*	i	i	212%*	i	89%*	i	i	40%*
CCCCCCN1C=CC(=C/C=C(\C#N)C(=O)OCC)C=C1	i	i	78*	-9.6*	61*	+	87%*	250%*	i	i	566%*
COc1ccc(NC(=O)COc2coc(CN3CCN(c4ccccc4)CC3)cc2=O)cc1	i	i	i	i	i	x	x	x	x	x	x
Cc1ccc(S(=O)(=O)Nc2ccc(Cl)cn2)cc1C	i	i	i	i	i	x	x	x	x	x	x
CCN1CCN(CCn2c(=S)[nH]c3ccccc3c2=O)CC1	i	i	i	-6.3*	i	i	i	i	i	41%*	i
CCOc1ccc2nc(C)cc(Nc3ccc4c(c3)OCCO4)c2c1	i	i	i	-9.8*	i	x	x	x	x	i	i	TRPC4 sel inh 2=i;TRPC4 spec=-13%*;HEK293 MPD ctr 2-1=i;HEK293 MPD ctr-1=-178%*
Nc1ccccc1Nc1nc2ccccc2[nH]1	i	i	i	-5.5*	i	340%*	i	88%*	i	i	x
COc1cccc(N2CCN(C(=O)c3cccc(NC4=NC5CS(=O)(=O)CC5S4)c3)CC2)c1 (stereo unspecified)	i	i	i	i	i	x	x	x	x	x	x
COc1ccc([N+](=O)[O-])cc1Nc1c2ccccc2nc2ccccc12	i	i	i	i	i	x	x	x	x	x	x
C[n+]1c2n(c3ccccc31)N=C(c1ccccc1)CS2	i	i	i	-5.2*!	i	-159%*	i	-26%*	50%*	i	i
COc1cccc(CN2CCN(C(=O)c3cccc4ccccc34)CC2)c1	i	i	12*	i	i	i	i	10%*	i	i	33%*
